An excerpt weighted towards active compounds, which were near 4.1% of everything screened.
UBC13 polyUb: UBC13 polyubiquitin chain formation inhibitors, primary screen, biochemical, TR-FRET, uHTS; inhibition, % at 20 µM; actives 0.47% (n = 330,000); in the data active = inhibition above about 45%, passing the limit was not always enough
Apaf1 inhib: inhibitors of human Apaf-1 apoptosome, primary screen, biochemical, DEVD-Rh110 fluorescence, uHTS; AID 489030, 2010; inhibition, % at 20 µM; Apoptotic protease-activating factor 1 (Homo sapiens), O14727; reconstituted apoptosome caspase-3 activity; actives 0.71% (n = 330,000); active = inhibition of at least 40% at 20 µM;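 note: plate controls were DMSO wells for no effect and DEVD-CHO caspase inhibitor wells for full effect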
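Material: reconstituted apoptosome with Apaf-1, cytochrome c, caspase-9, procaspase-3, dATP / Buffer or medium: pH 7.5 Hepes buffer with CHAPS, BSA, DTT / Also added: cytochrome c with DEVD-Rh110 / Schedule: compound with Apaf-1, dATP, procaspase-3 30 min, then 50 min reaction, room temperature / Technique: rhodamine 110 fluorescence at Ex 480/Em 540 nm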
Mdm2-MdmX inh: inhibitors of human Mdm2-MdmX association, primary screen, cell-based, luminescence, split luciferase, SaOS-2, uHTS; Protein Mdm4 (Homo sapiens) + E3 ubiquitin-protein ligase Mdm2 (Homo sapiens), …; SaOS-2 split-luciferase Mdm2/MdmX complementation; inhibition, % at 8 µM; actives 3% (n = 330,000); AID 485346, 2010;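 active = inhibition of at least 50% at 8 µM in the primary screen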
Target sequence (O15151 whole entry, looked up): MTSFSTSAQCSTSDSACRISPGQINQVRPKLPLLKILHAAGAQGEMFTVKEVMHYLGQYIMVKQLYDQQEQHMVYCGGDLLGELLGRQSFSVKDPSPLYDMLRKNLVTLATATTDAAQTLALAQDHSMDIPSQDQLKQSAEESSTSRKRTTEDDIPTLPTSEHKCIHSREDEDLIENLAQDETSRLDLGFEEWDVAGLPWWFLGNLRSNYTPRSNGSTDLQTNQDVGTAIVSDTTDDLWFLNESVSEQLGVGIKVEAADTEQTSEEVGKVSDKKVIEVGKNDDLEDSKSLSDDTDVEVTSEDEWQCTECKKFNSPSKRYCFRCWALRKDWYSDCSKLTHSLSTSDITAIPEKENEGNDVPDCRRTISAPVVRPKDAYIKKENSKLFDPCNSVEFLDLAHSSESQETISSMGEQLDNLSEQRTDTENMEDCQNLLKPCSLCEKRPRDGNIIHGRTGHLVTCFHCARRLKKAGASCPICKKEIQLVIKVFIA
Target sequence (Q00987 whole entry, looked up): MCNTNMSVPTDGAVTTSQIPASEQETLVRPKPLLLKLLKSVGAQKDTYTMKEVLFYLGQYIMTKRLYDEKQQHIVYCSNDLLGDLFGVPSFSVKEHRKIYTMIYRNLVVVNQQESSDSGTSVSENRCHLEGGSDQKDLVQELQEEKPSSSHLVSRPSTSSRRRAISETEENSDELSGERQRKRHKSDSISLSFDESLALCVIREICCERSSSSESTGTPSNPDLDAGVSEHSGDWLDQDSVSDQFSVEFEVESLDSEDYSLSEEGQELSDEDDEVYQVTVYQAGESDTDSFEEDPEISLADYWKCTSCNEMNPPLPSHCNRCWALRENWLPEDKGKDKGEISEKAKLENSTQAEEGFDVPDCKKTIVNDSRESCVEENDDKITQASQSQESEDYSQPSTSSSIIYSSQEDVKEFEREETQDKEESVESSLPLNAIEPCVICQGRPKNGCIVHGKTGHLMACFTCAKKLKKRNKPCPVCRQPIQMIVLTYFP
UPR CHOP act: activators of apoptotic CHOP UPR arm, primary screen, cell-based, CHO-CHOP luciferase reporter, luminescence, uHTS. UPR activation; percent of tunicamycin response over DMSO baseline. actives 0.34% (n = 330,000). activation, % at 10 µM;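 active = at 10 µM dose, activation of 40% or more, normalized to positive control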;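 note: 100% = tunicamycin at 10 µg/mL and 0% = DMSO alone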
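measured by = luciferase luminescence | assay system = CHO-CHOP cells, stable luciferase reporter of PERK-eIF2a-CHOP signalling | amount = 500 reporter cells seeded per well | timing = 6 h compound exposure at 37 °C after overnight seeding | controls = positive tunicamycin 10 µg/mL, negative DMSO alone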
UPR XBP1 act: activators of adaptive XBP1 UPR arm, primary screen, cell-based, CHO-XBP1 luciferase reporter, luminescence, uHTS; IRE1-XBP1 UPR activation; percent of tunicamycin response, DMSO as zero; activation, % at 20 µM; actives 0.33% (n = 330,000); AID 463104, 2010;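 active = versus positive control, 20 µM dose yields 30% or more activation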;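 note: 100% = tunicamycin at 10 µg/mL and 0% = DMSO only wells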
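Assay system: CHO-XBP1 luciferase reporter cells; Schedule: 6 h treatment, 37 °C; Detection: glow luminescence from Steady-Glo reagent; Benchmarks: high control tunicamycin 10 µg/mL final, low control DMSO vehicle only.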
Mdm2-MdmX conf: Mdm2-MdmX complex disruptors, retested hits, confirmation, luminescence, single concentration; Mdm2-MdmX binding, luminescent assay; actives 55% (n = 10,000); inhibition, % at 8 µM; shares compounds with Mdm2-MdmX inh; in the data active = inhibition above about 40%
FLuc counter: full-length luciferase signal inhibition, confirmation, counter-screen for Mdm2/MdmX interaction inhibitor project, cell-based, single concentration, SaOS-2 | inhibition, % at 8 µM | actives 77% (n = 6,200) | AID 504607, 2011 | SaOS-2 full-length luciferase counterscreen, luminescence | shares compounds with Mdm2-MdmX inh;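 active = mean inhibition at 8 µM reaching about 37%, which flags the compound as non-specific, limit read from the data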;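 note: p53-null SaOS-2 cells with luciferase driven by a doxycycline-inducible promoter; compound on cells about two nights before reading with doxycycline added after day one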
Starred values were filed as active, the others as inactive; ! = a repeat was not active.

`COc1cccc(C(=O)Oc2c(Br)cc(Br)cc2/C=N/NC(=O)c2cc(C)[nH]n2)c1` gave UBC13 polyUb -10, Apaf1 inhib 4, Mdm2-MdmX inh 59*, UPR CHOP act 1, UPR XBP1 act 2, Mdm2-MdmX conf 55* and FLuc counter 20.
For O=S(=O)(Nc1nc(-c2sccc2Cl)cs1)c1cc(Cl)ccc1Cl the results were UBC13 polyUb -27, Apaf1 inhib 37, Mdm2-MdmX inh 2, UPR CHOP act 1 and UPR XBP1 act -2.
Screening O=C(O)CN1C(=O)/C(=C/c2ccccc2Cl)Oc2ccccc21 returned UBC13 polyUb 13, Apaf1 inhib 8, Mdm2-MdmX inh -9, UPR CHOP act -2 and UPR XBP1 act 6.
`CCCn1c(=O)c(C(=O)NCc2ccccn2)c(O)c2ccccc21` gave UBC13 polyUb 40, Apaf1 inhib 14, Mdm2-MdmX inh 63*, UPR CHOP act -3, UPR XBP1 act -2 and Mdm2-MdmX conf 33.
Screening O=C(c1ccco1)N1CCN(CCCCOc2cccc3ccccc23)CC1 returned UBC13 polyUb 16, Apaf1 inhib 21, Mdm2-MdmX inh -5, UPR CHOP act -1 and UPR XBP1 act -3.
`O=C(C1=C(O)C(=O)N(CC2CCCO2)C1c1ccc(Cl)cc1Cl)c1ccco1` (configuration not stated) gave UBC13 polyUb -19, Apaf1 inhib 8, Mdm2-MdmX inh 12, UPR CHOP act 2 and UPR XBP1 act -1.
`Cc1cccc(-c2nnn(Cc3nnc(NC(=O)c4ccccc4)s3)n2)c1` gave UBC13 polyUb -8, Apaf1 inhib -2, Mdm2-MdmX inh 71*, UPR CHOP act 3, UPR XBP1 act 1 and Mdm2-MdmX conf -6.
O=C(Cc1ccc(Cl)cc1)Nc1ccc2oc(-c3ccncc3)nc2c1 was read as UBC13 polyUb 13, Apaf1 inhib -17, Mdm2-MdmX inh 55*, UPR CHOP act -1, UPR XBP1 act 0 and Mdm2-MdmX conf 21.
For O=C(NCCOc1ccccc1Cl)c1cccc2c1C(=O)c1ccc(Cl)cc1S2(=O)=O the results were UBC13 polyUb 7, Apaf1 inhib -1, Mdm2-MdmX inh 59*, UPR CHOP act 3, UPR XBP1 act -1 and Mdm2-MdmX conf -3.
Screening Cc1cccc(OCC(=O)Nc2ccc(NC(=O)c3ccco3)cc2)c1 returned UBC13 polyUb -6, Apaf1 inhib 0, Mdm2-MdmX inh 13, UPR CHOP act 1 and UPR XBP1 act -1.
CCCCN(CCCC)S(=O)(=O)c1ccc(OC)c2ncccc12 was read as UBC13 polyUb -8, Apaf1 inhib 19, Mdm2-MdmX inh 9, UPR CHOP act -2 and UPR XBP1 act 0.
Screening O=C(N/N=C/c1ccc(F)cc1)c1c(O)c2ccccc2[nH]c1=O returned UBC13 polyUb -8, Apaf1 inhib 1, Mdm2-MdmX inh 88*, UPR CHOP act 3, UPR XBP1 act 8 and Mdm2-MdmX conf 4.
`Cc1ccsc1/C=C/c1ccc2cccc(O)c2n1` gave UBC13 polyUb -6, Apaf1 inhib 5, Mdm2-MdmX inh -42, UPR CHOP act 11 and UPR XBP1 act 4.
COc1ccc(/C=N/N(C)C2=NCCN2)c(OC)c1OC was read as UBC13 polyUb -5, Apaf1 inhib 6, Mdm2-MdmX inh -21, UPR CHOP act 0 and UPR XBP1 act -2.
`COC(=O)N/N=C(\C)c1ccc(C)c([N+](=O)[O-])c1` gave UBC13 polyUb 19, Apaf1 inhib -5, Mdm2-MdmX inh 9, UPR CHOP act 1 and UPR XBP1 act -1.
For O=C(c1ccc(NC(=O)C(c2ccccc2)c2ccccc2)cc1)c1ccc(C(=O)O)c(C(=O)O)c1 the results were UBC13 polyUb -18, Apaf1 inhib 5, Mdm2-MdmX inh -15, UPR CHOP act 0 and UPR XBP1 act -1.
For Cc1ccc(NC(=O)[C@H](Cc2c[nH]c3ccccc23)NC(=O)[C@@H]2Cc3ccccc3CN2)c(C)c1 the results were UBC13 polyUb -19, Apaf1 inhib 20, Mdm2-MdmX inh 97*, UPR CHOP act 2, UPR XBP1 act -2, Mdm2-MdmX conf 82* and FLuc counter 49*.
`CCc1ccccc1NC(=S)/N=C(\N)Nc1nc(C)c2cc(C)ccc2n1` gave UBC13 polyUb 1, Apaf1 inhib -1, Mdm2-MdmX inh 67*, UPR CHOP act -1, UPR XBP1 act 1, Mdm2-MdmX conf 52* and FLuc counter 70*.
`Cc1cc(C)n(C(=O)/C(C#N)=N/Nc2cc(Cl)cc(Cl)c2)n1` gave UBC13 polyUb -31, Apaf1 inhib 11, Mdm2-MdmX inh 89*, UPR CHOP act 1, UPR XBP1 act 0, Mdm2-MdmX conf 88* and FLuc counter 51*.
Screening Oc1ccc(Cl)cc1/C=C/c1ccc2cccc(O)c2n1 returned UBC13 polyUb -38, Apaf1 inhib 18, Mdm2-MdmX inh 60*, UPR CHOP act 5, UPR XBP1 act 6, Mdm2-MdmX conf 39 and FLuc counter 63*.
For CCOc1cc(/C=C2/NC(=O)N(CC(=O)Nc3cccc(C)c3)C2=O)ccc1OC the results were UBC13 polyUb -1, Apaf1 inhib -1, Mdm2-MdmX inh 70*, UPR CHOP act -3, UPR XBP1 act 2, Mdm2-MdmX conf 65* and FLuc counter 32.
Screening CCOC(=O)CCc1c(C)nc(SCc2ccc(C(=O)O)cc2)c(C#N)c1C returned UBC13 polyUb 10, Apaf1 inhib -9, Mdm2-MdmX inh 37, UPR CHOP act 3 and UPR XBP1 act -4.
Screening N#CC(C(=O)Nc1ccc(Cl)c(Cl)c1)=C1Nc2ccccc2N1 returned UBC13 polyUb -15, Apaf1 inhib 8, Mdm2-MdmX inh 59*, UPR CHOP act 1, UPR XBP1 act 14, Mdm2-MdmX conf 31 and FLuc counter 37*.
